This is a sample that favours compounds with a hit; in the whole collection about 1.4% have one here.
PERK inhibitor = block of dimerizer-induced PERK translation repression, primary screen, PERK inhibitor project, CHO PERK-DD cells, SEAP luminescence, HTS; Eukaryotic translation initiation factor 2-alpha kinase 3 (Homo sapiens), Q9NZJ5; CHO PERK-DD fusion, SEAP luminescence translation reporter; inhibition, % at 5.6 µM; actives 0.17% (n = 220,000);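 active = inhibition above the mean inhibition of all tested compounds plus 3 SD, set separately per screening campaign, cut at about 2.9% in these data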;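 also: PERK kinase domain activated by AP20187 dimerizer at 100 nM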
STAT3 act-1 = IL-6 driven STAT3 reporter potentiators, primary screen, U3A cells, luciferase, luminescence, MLSCN library | IL-6 STAT3-luciferase reporter; 100% = signal with IL-6 EC80 alone | activation (% of control), % at 5.6 µM | actives 0.91% (n = 190,000) | AID 871, 2007;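 active = activation above the screen-wide mean of compound activation plus 3 SD, cut at about 130% in these data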
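System – human U3A cells carrying STAT3-luciferase construct · Probe or stimulus – Interleukin-6, 33 ng/mL · Schedule – compound 1 h, then IL-6 6 h at 37 °C · Signal – luminescence from STAT3-driven luciferase reporter · Evaluation – percent of IL-6-only median luminescence · Benchmarks – IL-6-only high control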
STAT3 blocker = IL-6 driven STAT3 reporter inhibitors, primary screen, U3A cells, luciferase, luminescence, MLSCN library | actives 0.89% (n = 190,000) | IL-6 STAT3-luciferase reporter; host cell line lacks STAT1 | inhibition, % at 5.5 µM | AID 862, 2007;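 active = inhibition above the mean inhibition across all screened compounds plus 3 SD, cut at about 44% in these data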
Platelet DG rel = inhibitors of platelet dense granule secretion, primary screen, cell-based, MLPCN, human platelets; AID 1663, 2009; actives 0.22% (n = 300,000); human platelet-rich plasma, SFLLRN dense granule ATP release, luminescence; inhibition, %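 (compounds screened at 7.5 µM in platelet-rich plasma)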;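 active = mean replicate score, as percent of positive control, at or above 50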
STAT1 blocker = STAT1 signaling inhibitors, primary screen, cell-based, HTS, luciferase reporter. NIH 3T3 STAT1-luciferase reporter, IFN-gamma, luminescence. inhibition, % at 5.5 µM. actives 0.35% (n = 200,000). AID 920, 2007;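 active = inhibition above a set limit, the mean inhibition across all tested compounds plus 3 SD, cut at about 34% in these data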
STAT3 act-2 = STAT3 reporter potentiators, retest of hits, confirmation, U3A cells, luciferase, luminescence; shares compounds with STAT3 act-1; IL-6 potentiation; U3A cells lack STAT1; 100 means same as IL-6 alone; potentiation (% of control), % at 5.7 µM; actives 64% (n = 1,200); AID 1267, 2008;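 active = percent activation of the STAT3 luciferase reporter above a set limit taken from the earlier primary screen, cut at about 130% in these data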
NFkB act 2 = NF-kB reporter activators in human cells, counter-screen for STAT3 activator project | shares compounds with STAT3 act-1 | NF-kappaB reporter activation | activation (% of control), % at 5.7 µM | actives 11% (n = 1,200) | AID 1309, 2008; in the data active = activation above about 120%;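 also: reporter induced by TNF-alpha stimulation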
STAT1 act = STAT1 reporter activators, IFN-gamma induced, counter-screen for STAT3 activator project, cell-based, NIH 3T3, luciferase luminescence; actives 13% (n = 1,200); NIH 3T3 STAT1-luciferase reporter; shares compounds with STAT3 act-1; activation (% of control), % at 5.7 µM;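 active = activation above the solvent-only control well mean plus 3 SD, set per screening run, cut at about 120% in these data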
Each line names hits and unclear results; the compound was inactive in the other large screens (follow-up assays come after a bar, where shown).

O=C(c1ccco1)N1CCN(S(=O)(=O)c2ccc(F)cc2)CC1	none
C=CCNc1nc(-c2sc(NC(C)=O)nc2C)cs1	none
CCN(CC(=O)Nc1ccccc1OC)C(=O)CCOc1ccc(C(C)(C)C)cc1	none (no result: PERK inhibitor, STAT3 act-1, STAT3 blocker, STAT1 blocker)
Nn1c(=O)[nH]c2c([nH]c3ccccc32)c1=O	STAT3 act-1 147 | STAT3 act-2 152 | NFkB act 2 inactive | STAT1 act inactive
Cc1ccc(OCC(=O)N/N=C/c2c[nH]c3ccccc23)c([N+](=O)[O-])c1	none
CCOC(=O)c1[nH]c2ccccc2c1NC(=O)CC	STAT3 act-1 194 | STAT3 act-2 148 | NFkB act 2 inactive | STAT1 act inactive
CC1=NC(=O)C(N=Nc2ccccc2)N1c1ccccc1 (stereo not drawn)	STAT3 act-1 163 | STAT3 act-2 162 | NFkB act 2 125 | STAT1 act 160
COc1cc(Cl)c(C)cc1NC(=O)c1cccc(OC)c1OC	none
Cc1cc(Nc2ccccc2)n(-c2ccc(C(=O)O)cc2)n1	none
Cc1ccc2cccnc2c1NC(=S)NC(=O)c1ccccc1	STAT3 act-1 153 | STAT3 act-2 152 | NFkB act 2 inactive | STAT1 act inactive
COc1ccc(Cl)cc1C(=O)Nc1ccncc1	none (no result: PERK inhibitor, STAT3 act-1, STAT3 blocker, STAT1 blocker)
Cc1nc2c(n1C1CCCCC1)C(=O)c1ccccc1C2=O	STAT3 act-1 170 | STAT3 act-2 137 | NFkB act 2 inactive | STAT1 act inactive
CC(=O)Nc1nc(C)c(CCCOc2ccc([N+](=O)[O-])cc2)c(=O)[nH]1	none (no result: STAT3 act-1, STAT3 blocker, STAT1 blocker)
Cn1c(=O)c(C(=O)Nc2ccccn2)c(O)c2ccccc21	STAT3 act-1 139 | STAT3 act-2 178 | NFkB act 2 inactive | STAT1 act 181
COc1ccc(NC(=O)COC(=O)/C=C/c2ccccc2[N+](=O)[O-])cc1	none
Brc1ccccc1-c1nc(-c2ccccc2)no1	none
O=C(c1ccc2ccccc2c1)N1CCc2ccccc21	none (no result: PERK inhibitor, STAT3 act-1, STAT3 blocker, STAT1 blocker)
C=CCN(c1ccccc1)S(=O)(=O)c1cccc2cccnc12	none (no result: STAT3 act-1, STAT3 blocker, STAT1 blocker)
COC(=O)CNC(=O)COC(=O)/C=C/c1ccccc1[N+](=O)[O-]	STAT3 act-1 144 | STAT3 act-2 140 | NFkB act 2 inactive | STAT1 act inactive
COc1cc(C(=O)N2C[C@@H]3CCC[C@H]2C3)ccc1OC1CCN(C(C)=O)CC1	none (no result: PERK inhibitor, STAT3 act-1, STAT3 blocker, STAT1 blocker)
O=C1Cn2c(nc3ccccc32)N1c1cccc(C(F)(F)F)c1	STAT3 act-1 136 | STAT3 act-2 inactive | NFkB act 2 inactive | STAT1 act inactive
CC(=O)NCCC(=O)N1CCc2c([nH]c3ccccc23)C1c1cccc(Cl)c1 (stereo not drawn)	STAT3 act-1 150 | STAT3 act-2 143 | NFkB act 2 inactive | STAT1 act inactive
COC(=O)c1sccc1NC(=S)OC	none (no result: STAT3 act-1, STAT3 blocker, STAT1 blocker)
CCOC(=O)C(C(=O)Nc1nc2ccccc2s1)C1CCCCC1 (stereo not drawn)	STAT3 act-1 143 | STAT3 act-2 inactive | NFkB act 2 inactive | STAT1 act inactive
Cc1cccc2sc(NC(=O)CSc3nc4ccccc4o3)nc12	STAT3 act-1 136 | STAT3 act-2 inactive | NFkB act 2 inactive | STAT1 act inactive
Cc1n[nH]c(C)c1CCNC(=O)C1CCC(=O)N(Cc2ccccc2F)C1 (stereo not drawn)	none (no result: PERK inhibitor, STAT3 act-1, STAT3 blocker, STAT1 blocker)
CC(O)CNCCNCc1cccs1 (stereo not drawn)	none
COc1ccc(-c2ccc(-c3nnc(-c4cc(OC)ccc4OC)o3)cc2)cc1	STAT3 act-1 138 | STAT3 act-2 inactive | NFkB act 2 inactive | STAT1 act inactive
Cc1sc2nc(CN3CCOCC3)[nH]c(=S)c2c1C	none
COc1ccc2nc(N=Nc3c(O)ccc4ccccc34)sc2c1	STAT3 act-1 137 | STAT3 act-2 inactive | NFkB act 2 inactive | STAT1 act inactive
O=C1c2ccccc2C(=O)N1CCC1=CCCCC1	STAT3 act-1 141 | STAT3 act-2 inactive | NFkB act 2 122 | STAT1 act 132
Cc1cc(C(F)(F)F)nc(SCc2ccc(C(=O)O)o2)n1	none
O=C(CN1CCN(Cc2ccccc2F)C1=O)NCCc1ccc(Cl)cc1	none
O=C1C2C3C=CC(C3)C2C(=O)N1CNc1ccccn1 (stereo not drawn)	STAT3 act-1 140 | STAT3 act-2 inactive | NFkB act 2 inactive | STAT1 act inactive
CCCSc1nc(-c2ccccc2)cc(C(F)(F)F)c1C#N	none
Cc1ccc(-c2[nH]c3ccccc3c2C(C[N+](=O)[O-])c2ccco2)cc1 (stereo not drawn)	STAT3 act-1 152, Platelet DG rel inconclusive | STAT3 act-2 134 | NFkB act 2 inactive | STAT1 act inactive
O=C/C(=C\Nc1ccc(Cl)cn1)c1nc2ccccc2o1	STAT3 act-1 137 | STAT3 act-2 inactive | NFkB act 2 inactive | STAT1 act inactive
CCOc1ccc(NC(=O)Nc2cccc(C)n2)cc1	none (no result: PERK inhibitor, STAT3 act-1, STAT3 blocker, STAT1 blocker)
O=C(O)c1ccc(NC2=C/C(=N/S(=O)(=O)c3ccccc3)c3ccccc3C2=O)cc1	STAT3 act-1 155 (no result: Platelet DG rel) | STAT3 act-2 inactive | NFkB act 2 inactive | STAT1 act inactive
COC(=O)c1sccc1NC(=O)c1ccc(C)s1	STAT3 act-1 158 | STAT3 act-2 inactive | NFkB act 2 inactive | STAT1 act inactive
Cc1cc(C(=O)N2CCc3c([nH]c4ccccc34)C2c2cccc(Cl)c2)nn1C (stereo not drawn)	STAT3 act-1 153 | STAT3 act-2 202 | NFkB act 2 inactive | STAT1 act 122
COc1ccccc1OCCCN1C(=O)C(=O)c2cccc(C)c21	STAT3 act-1 138 | STAT3 act-2 inactive | NFkB act 2 inactive | STAT1 act inactive
CN(c1ccc(C(=O)Nc2ccc3c(c2)OCCO3)cc1)S(C)(=O)=O	none
COc1ccc(C2C(C(=O)c3cccs3)=C(O)C(=O)N2c2nncs2)cc1 (stereo not drawn)	STAT3 act-1 150 | STAT3 act-2 inactive | NFkB act 2 inactive | STAT1 act inactive
